Experimental data published in ChEMBL document CHEMBL3244382, “Structural requirements for antileukemic activity among the naturally occurring and semisynthetic maytansinoids” (J Med Chem, 1978).
Values after ≈ are worked out from the molar mass of the structure shown. Active and inactive are the calls of the source.

Key:
P388 [1] = assay: Antitumor activity against mouse P388 cells allografted in PS mouse assessed as median survival time at 1.6 ug/kg relative to control; assay type: functional
In short: (§1)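 P388 leukemia (PS) in mice, six mice started per dose group. Read-out is T/C: median survival time of the treated group divided by that of the untreated control group, expressed as a percent. The NIH protocol counts a compound as active when T/C > 125%.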

P388 [2] = assay: Antitumor activity against mouse P388 cells allografted in PS mouse assessed as median survival time at 400 ug/kg relative to control; assay type: functional; in short: as §1
P388 [3] = assay: Antitumor activity against mouse P388 cells allografted in PS mouse assessed as median survival time at 25 ug/kg relative to control; assay type: functional; in short: as §1
Mus musculus [4] = assay: Toxicity in PS mouse allografted with mouse P388 cells assessed as survival at 12.5 ug/kg after 4 days; assay type: organism-based; conditions: in vivo, 0.0125 mg/kg, 96 h
In short: (§2)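 PS (P388) leukemic mice, six started per dose group. Toxicity scored as survivors on the toxicity day over the number of mice started. The toxicity day is normally 4 days after the first injection.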

P388 [5] = assay: Antitumor activity against mouse P388 cells allografted in PS mouse assessed as median survival time at 50 ug/kg relative to control; assay type: functional; in short: as §1
P388 [6] = assay: Antitumor activity against mouse P388 cells allografted in PS mouse assessed as median survival time at 200 ug/kg relative to control; assay type: functional; in short: as §1
P388 [7] = assay: Antitumor activity against mouse P388 cells allografted in PS mouse assessed as median survival time at 100 ug/kg relative to control; assay type: functional; in short: as §1
Mus musculus [8] = assay: Toxicity in PS mouse allografted with mouse P388 cells assessed as survival at 25 ug/kg after 4 days; assay type: organism-based; conditions: in vivo, 0.025 mg/kg, 96 h; in short: as §2
Mus musculus [9] = assay: Toxicity in PS mouse allografted with mouse P388 cells assessed as survival at 400 ug/kg after 4 days; assay type: organism-based; conditions: in vivo, 0.4 mg/kg, 96 h; in short: as §2
Mus musculus [10] = assay: Toxicity in PS mouse allografted with mouse P388 cells assessed as survival at 3.1 ug/kg after 4 days; assay type: organism-based; conditions: in vivo, 0.0031 mg/kg, 96 h; in short: as §2
P388 [11] = assay: Antitumor activity against mouse P388 cells allografted in PS mouse assessed as median survival time at 12.5 ug/kg relative to control; assay type: functional; in short: as §1
Mus musculus [12] = assay: Toxicity in PS mouse allografted with mouse P388 cells assessed as survival at 50 ug/kg after 4 days; assay type: organism-based; conditions: in vivo, 0.05 mg/kg, 96 h; in short: as §2
Mus musculus [13] = assay: Toxicity in PS mouse allografted with mouse P388 cells assessed as change in body weight at 100 ug/kg relative to control; assay type: organism-based; conditions: in vivo, 0.1 mg/kg
In short: (§3)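 P388 (PS) leukemia in mice, 6 mice per dose group. Weight change is the difference in grams between treated and control animals. Survivors are recorded on toxicity day, normally 4 days after the first injection.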

Mus musculus [14] = assay: Toxicity in PS mouse allografted with mouse P388 cells assessed as survival at 1.6 ug/kg after 4 days; assay type: organism-based; conditions: in vivo, 0.0016 mg/kg, 96 h; in short: as §2
P388 [15] = assay: Antitumor activity against mouse P388 cells allografted in PS mouse assessed as median survival time at 3.1 ug/kg relative to control; assay type: functional; in short: as §1
Mus musculus [16] = assay: Toxicity in PS mouse allografted with mouse P388 cells assessed as change in body weight at 6.2 ug/kg relative to control; assay type: organism-based; conditions: in vivo, 0.0062 mg/kg; in short: as §3
Mus musculus [17] = assay: Toxicity in PS mouse allografted with mouse P388 cells assessed as change in body weight at 400 ug/kg relative to control; assay type: organism-based; conditions: in vivo, 0.4 mg/kg; in short: as §3
Mus musculus [18] = assay: Toxicity in PS mouse allografted with mouse P388 cells assessed as survival at 200 ug/kg after 4 days; assay type: organism-based; conditions: in vivo, 0.2 mg/kg, 96 h; in short: as §2
P388 [19] = assay: Antitumor activity against mouse P388 cells allografted in PS mouse assessed as median survival time at 6.2 ug/kg relative to control; assay type: functional; in short: as §1
Mus musculus [20] = assay: Toxicity in PS mouse allografted with mouse P388 cells assessed as change in body weight at 12.5 ug/kg relative to control; assay type: organism-based; conditions: in vivo, 0.0125 mg/kg; in short: as §3
Mus musculus [21] = assay: Toxicity in PS mouse allografted with mouse P388 cells assessed as survival at 100 ug/kg after 4 days; assay type: organism-based; conditions: in vivo, 0.1 mg/kg, 96 h; in short: as §2
Mus musculus [22] = assay: Toxicity in PS mouse allografted with mouse P388 cells assessed as survival at 6.2 ug/kg after 4 days; assay type: organism-based; conditions: in vivo, 0.0062 mg/kg, 96 h; in short: as §2
Mus musculus [23] = assay: Toxicity in PS mouse allografted with mouse P388 cells assessed as change in body weight at 200 ug/kg relative to control; assay type: organism-based; conditions: in vivo, 0.2 mg/kg; in short: as §3
Paracentrotus lividus = assay: Antimitotic activity against sea urchin eggs assessed as drug level causing inhibition of mitosis; assay type: functional; conditions: Egg
Mus musculus [24] = assay: Toxicity in PS mouse allografted with mouse P388 cells assessed as change in body weight at 25 ug/kg relative to control; assay type: organism-based; conditions: in vivo, 0.025 mg/kg; in short: as §3
Mus musculus [25] = assay: Toxicity in PS mouse allografted with mouse P388 cells assessed as change in body weight at 50 ug/kg relative to control; assay type: organism-based; conditions: in vivo, 0.05 mg/kg; in short: as §3
Tubulin (Homo sapiens) = Tubulin (Homo sapiens) (UniProt P68371+Q9H4B7+P0DPH7+P68366+Q13509+Q71U36+P04350+Q3ZCM7+P07437+P68363+Q9BQE3+Q6PEY2+Q13885+Q9BVA1+Q9BUF5); assay: Inhibition of brain tubulin polymerization (unknown origin) at 37 degC by spectrophotometry
KB = assay: Cytotoxicity against human KB cells; assay type: functional; conditions: read-out: ED50 (the source's name)
Mus musculus [26] = assay: Toxicity in PS mouse allografted with mouse P388 cells assessed as change in body weight at 3.1 ug/kg relative to control; assay type: organism-based; conditions: in vivo, 0.0031 mg/kg; in short: as §3
Mus musculus [27] = assay: Toxicity in PS mouse allografted with mouse P388 cells assessed as change in body weight at 1.6 ug/kg relative to control; assay type: organism-based; conditions: in vivo, 0.0016 mg/kg; in short: as §3

Structure (SMILES): CCO[C@]12C[C@H](OC(=O)N1)[C@@H](C)[C@@H]1O[C@@]1(C)[C@@H](OC(=O)[C@H](C)N(C)C(C)=O)CC(=O)N(C)c1cc(cc(OC)c1Cl)C/C(C)=C/C=C/[C@H]2OC
- T/C (P388 [1]): 99%
- T/C (P388 [2]): 100%
- T/C (P388 [3]): 116%
- Activity (Mus musculus [4]): Non-toxic
- T/C (P388 [5]): 98%
- T/C (P388 [6]): 98%
- T/C (P388 [7]): 105%
- Activity (Mus musculus [8]): Non-toxic
- Activity (Mus musculus [9]): Non-toxic
- Activity (Mus musculus [10]): Non-toxic
- T/C (P388 [11]): 101%
- Activity (Mus musculus [12]): Non-toxic
- Activity (Mus musculus [13]): -2 g
- Activity (Mus musculus [14]): Non-toxic
- T/C (P388 [15]): 99%
- Activity (Mus musculus [16]): -1.3 g
- Activity (Mus musculus [17]): -0.6 g
- Activity (Mus musculus [18]): Non-toxic
- T/C (P388 [19]): 99%
- Activity (Mus musculus [20]): -0.3 g
- Activity (Mus musculus [21]): Non-toxic
- Activity (Mus musculus [22]): Non-toxic
- Activity (Mus musculus [23]): 0.3 g
- Activity (Paracentrotus lividus): 1 ×10⁻⁷ mol/L
- Activity (Mus musculus [24]): -0.3 g
- Activity (Mus musculus [25]): -0.8 g
- inhibition (Tubulin (Homo sapiens)): Active
- EC50 (KB): 11 ng/mL (≈ 15.3 nM)
- Activity (Mus musculus [26]): -0.7 g
- Activity (Mus musculus [27]): -0.1 g

Structure (SMILES): CCCS[C@]12C[C@H](OC(=O)N1)[C@@H](C)[C@@H]1O[C@@]1(C)[C@@H](OC(=O)[C@H](C)N(C)C(=O)C(C)C)CC(=O)N(C)c1cc(cc(OC)c1Cl)C/C(C)=C/C=C/[C@H]2OC
- T/C (P388 [1]): 100%
- T/C (P388 [2]): 151%
- T/C (P388 [3]): 101%
- Activity (Mus musculus [4]): Non-toxic
- T/C (P388 [5]): 118%
- T/C (P388 [6]): 151%
- T/C (P388 [7]): 127%
- Activity (Mus musculus [8]): Non-toxic
- Activity (Mus musculus [9]): Non-toxic
- Activity (Mus musculus [10]): Non-toxic
- T/C (P388 [11]): 95%
- Activity (Mus musculus [12]): Non-toxic
- Activity (Mus musculus [13]): -1.6 g
- Activity (Mus musculus [14]): Non-toxic
- T/C (P388 [15]): 97%
- Activity (Mus musculus [16]): -0.1 g
- Activity (Mus musculus [17]): 0.6 g
- Activity (Mus musculus [18]): Non-toxic
- T/C (P388 [19]): <80%
- Activity (Mus musculus [20]): 0.6 g
- Activity (Mus musculus [21]): Non-toxic
- Activity (Mus musculus [22]): Non-toxic
- Activity (Mus musculus [23]): -2.4 g
- Activity (Paracentrotus lividus): 1 ×10⁻⁸ mol/L
- Activity (Mus musculus [24]): 0.7 g
- Activity (Mus musculus [25]): 0.4 g
- inhibition (Tubulin (Homo sapiens)): Active
- EC50 (KB): 0.31 ng/mL (≈ 0.398 nM)
- Activity (Mus musculus [26]): 0.6 g
- Activity (Mus musculus [27]): 0.8 g

Structure (SMILES): COc1cc2cc(c1Cl)N(C)C(=O)C[C@H](OC(=O)[C@H](C)N(C)C(=O)C(C)C)[C@]1(C)O[C@H]1[C@H](C)[C@@H]1C[C@@](OC)(NC(=O)O1)[C@H](OC)/C=C/C=C(\C)C2
- T/C (P388 [1]): 101%
- T/C (P388 [2]): 136%
- T/C (P388 [3]): 96%
- Activity (Mus musculus [4]): Non-toxic
- T/C (P388 [5]): 99%
- T/C (P388 [6]): 100%
- T/C (P388 [7]): 99%
- Activity (Mus musculus [8]): Non-toxic
- Activity (Mus musculus [9]): Non-toxic
- Activity (Mus musculus [10]): Non-toxic
- T/C (P388 [11]): 99%
- Activity (Mus musculus [12]): Non-toxic
- Activity (Mus musculus [13]): -1 g
- Activity (Mus musculus [14]): Non-toxic
- T/C (P388 [15]): 99%
- Activity (Mus musculus [16]): -0.6 g
- Activity (Mus musculus [17]): -3 g
- Activity (Mus musculus [18]): Non-toxic
- T/C (P388 [19]): 100%
- Activity (Mus musculus [20]): -2.1 g
- Activity (Mus musculus [21]): Non-toxic
- Activity (Mus musculus [22]): Non-toxic
- Activity (Mus musculus [23]): -0.9 g
- Activity (Paracentrotus lividus): 1 ×10⁻⁸ mol/L
- Activity (Mus musculus [24]): -0.5 g
- Activity (Mus musculus [25]): -2 g
- inhibition (Tubulin (Homo sapiens)): Active
- EC50 (KB): 0.16 ng/mL (≈ 0.218 nM)
- Activity (Mus musculus [26]): -1.1 g
- Activity (Mus musculus [27]): -1.8 g

Structure (SMILES): COc1cc2cc(c1Cl)N(C)C(=O)CC(O)C1(C)OC1C(C)C1CC(O)(NC(=O)O1)C(OC)/C=C/C=C(\C)C2 (configuration not stated) [MAYTANSINOL]
- T/C (P388 [2]): 102%
- T/C (P388 [3]): 94%
- Activity (Mus musculus [4]): Non-toxic
- T/C (P388 [5]): 112%
- T/C (P388 [6]): 112%
- T/C (P388 [7]): 105%
- Activity (Mus musculus [8]): Non-toxic
- Activity (Mus musculus [9]): Non-toxic
- Activity (Mus musculus [10]): Non-toxic
- T/C (P388 [11]): 102%
- Activity (Mus musculus [12]): Non-toxic
- Activity (Mus musculus [13]): 1.2 g
- T/C (P388 [15]): 102%
- Activity (Mus musculus [16]): 0.5 g
- Activity (Mus musculus [17]): -2.6 g
- Activity (Mus musculus [18]): Non-toxic
- T/C (P388 [19]): 102%
- Activity (Mus musculus [20]): 1.5 g
- Activity (Mus musculus [21]): Non-toxic
- Activity (Mus musculus [22]): Non-toxic
- Activity (Mus musculus [23]): -1.8 g
- Activity (Paracentrotus lividus): 1 ×10⁻⁵ mol/L
- Activity (Mus musculus [24]): 0.5 g
- Activity (Mus musculus [25]): -0.4 g
- inhibition (Tubulin (Homo sapiens)): Active
- EC50 (KB): 190 ng/mL (≈ 336 nM)
- Activity (Mus musculus [26]): 0.9 g
